The subject of assay [1] is T47D. The assay is described as follows: Inhibition of PR-B gene expression in human T47D cells harboring inactive DNA methyltransferase-1 at 100 nM by syber green assay. The assay is classed as functional, cell-based.
Assay [2] deals with T47D. Description: Inhibition of PR-A gene expression in human T47D cells at 25 nM by syber green assay in presence of 10 nM estradiol. The assay is classed as functional, cell-based.
For assay [3], the system named is T47D. Description: Inhibition of PR-B gene expression in human T47D cells at 25 nM by syber green assay in presence of 10 nM estradiol. The assay is classed as functional, cell-based.
Assay [4] deals with T47D. The assay is described as follows: Inhibition of PR-A mRNA gene expression in human T47D cells at 100 nM by syber green assay. The assay is classed as functional. In a few lines: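 T47D cells plated at 80,000/well without antibiotics two days before Oligofectamine transfection with agRNA duplex (25 or 100 nM final); medium changed at 24 h, harvest day 5 unless stated otherwise. TRIzol total RNA; PR mRNA by real-time PCR with SYBR Green: 50 °C 2 min, 95 °C 10 min, 40 cycles 95 °C 15 s/60 °C 1 min.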

The subject of assay [5] is T47D. Description: Inhibition of PR-B mRNA gene expression in human T47D cells at 100 nM by syber green assay. The assay is classed as functional. In a few lines: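 T47D cells in RPMI-1640 with 10% FBS, NEAA, insulin, 37 °C, 5% CO2. Plated two days before transfection without antibiotics. Oligofectamine-mediated duplex RNA transfection at 100 nM final, medium changed at 24 h, harvest five days post-transfection. Total RNA extracted with TRIzol. hPR mRNA quantified by SYBR Green qPCR: 50 °C 2 min, 95 °C 10 min, then 40 cycles of 95 °C 15 s / 60 °C 1 min.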

The test system of assay [6] is T47D. The assay is described as follows: Inhibition of PR-A gene expression in human T47D cells harboring inactive DNA methyltransferase-1 at 100 nM by syber green assay. The assay is classed as functional, cell-based.

Results on one compound are retold here after ChEMBL document CHEMBL1250442, “Inhibiting gene expression at transcription start sites in chromosomal DNA with antigene RNAs” (Nat Chem Biol, 2005).

Active and inactive are the calls of the source. The calls are words filed in the database; no cut-off is given here.

A word on the inhibition: it is the share of the control response that was lost under treatment. For `Cc1cn([C@H]2C[C@H](OP(=O)(O)OC[C@H]3O[C@@H](n4cc(C)c(=O)[nH]c4=O)C[C@@H]3O)[C@@H](COP(=O)(O)O[C@H]3[C@@H](O)[C@H](n4ccc(N)nc4=O)O[C@@H]3COP(=O)(O)O[C@H]3[C@@H](O)[C@H](n4cnc5c(=O)[nH]c(N)nc54)O[C@@H]3COP(=O)(O)O[C@H]3[C@@H](O)[C@H](n4cnc5c(N)ncnc54)O[C@@H]3COP(=O)(O)O[C@H]3[C@@H](O)[C@H](n4ccc(N)nc4=O)O[C@@H]3COP(=O)(O)O[C@H]3[C@@H](O)[C@H](n4cnc5c(N)ncnc54)O[C@@H]3COP(=O)(O)O[C@H]3[C@@H](O)[C@H](n4ccc(N)nc4=O)O[C@@H]3COP(=O)(O)O[C@H]3[C@@H](O)[C@H](n4ccc(N)nc4=O)O[C@@H]3COP(=O)(O)O[C@H]3C[C@H](n4ccc(=O)[nH]c4=O)O[C@@H]3COP(=O)(O)O[C@H]3[C@@H](O)[C@H](n4cnc5c(=O)[nH]c(N)nc54)O[C@@H]3COP(=O)(O)O[C@H]3[C@@H](O)[C@H](n4cnc5c(N)ncnc54)O[C@@H]3COP(=O)(O)O[C@H]3[C@@H](O)[C@H](n4cnc5c(=O)[nH]c(N)nc54)O[C@@H]3COP(=O)(O)O[C@H]3[C@@H](O)[C@H](n4ccc(N)nc4=O)O[C@@H]3COP(=O)(O)O[C@H]3[C@@H](O)[C@H](n4cnc5c(=O)[nH]c(N)nc54)O[C@@H]3COP(=O)(O)O[C@H]3[C@@H](O)[C@H](n4ccc(N)nc4=O)O[C@@H]3COP(=O)(O)O[C@H]3[C@@H](O)[C@H](n4ccc(=O)[nH]c4=O)O[C@@H]3COP(=O)(O)O[C@H]3[C@@H](O)[C@H](n4ccc(N)nc4=O)O[C@@H]3CO[PH](=O)O[C@H]3[C@@H](O)[C@H](n4ccc(=O)[nH]c4=O)O[C@@H]3COP(=O)(O)O[C@H]3[C@@H](O)[C@H](n4ccc(N)nc4=O)O[C@@H]3COP(=O)(O)O[C@H]3[C@@H](O)[C@H](n4ccc(=O)[nH]c4=O)O[C@@H]3CO)O2)c(=O)[nH]c1=O` (stereo partly specified), the inhibition entry in the assay with T47D [1], in the assay with T47D [2], in the assay with T47D [3] and in the assay on T47D [6] was “Active” in each case. Moreover, the inhibition at 0.1 µM with T47D [4] and in the assay with T47D [5] was less than 20% each time.
